Reference: article PMC4456214 (Molecular cancer therapeutics, 2015)
Values joined by “and” are separate entries in the source; they are usually repeats but may differ in a detail not shown here. Equal values may be shown once. Values belong to the compound of their own block, whether it stands above or below them.

Columns and labels:
HeLa xenograft = HeLa xenograft model; type: in vivo; settings: 3 mg/kg, nude mice
Outline: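 One million HeLa cells in Matrigel were injected subcutaneously on both flanks of 6-week-old NCR nude mice. Once tumours were established, test compound at 3 mg/kg or 1:1 PBS:DMSO vehicle was given intraperitoneally on days 2, 4 and 6 (n=5 mice, 10 tumours per group). Tumours were measured by caliper every other day and mean volumes plotted with SEM.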

Animal toxicity study = type: in vivo, NSG mice
HeLa = experiment: MTT cell proliferation assay, HeLa; type: cell-based; settings: 72 hours
Outline: (§1)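 Cells were plated at 2000 per well (MEFs) or 5000 per well (HeLa, MCF7) and left to attach overnight. Test compound at various concentrations was added, final DMSO 1%, for 72 h at 5% CO2. After 3 PBS washes, fresh medium with MTT reagent was added for 4 h at 37 °C in the dark, then detergent buffer. Absorbance was read at 570 nm. At least two independent experiments, each in triplicate.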

[1] = system: FoxM1, HuR, p21, p27 in MCF7 breast cancer cells; experiment: Western blot of cancer signaling proteins in MCF7 cells; type: cell-based
MCF7 = experiment: MTT cell proliferation assay, MCF7; type: cell-based; settings: 72 hours
Outline: as §1

Hsp70-Bag3 interaction = Hsp70-Bag3 interaction (Homo sapiens, UniProt P0DMV8); experiment: Co-immunoprecipitation of Hsp70 from HeLa cells, blotted for Bag3; type: cell-based; settings: 50 μM
Chain of Hsp70-Bag3 interaction (P0DMV8 2-641 limits assumed): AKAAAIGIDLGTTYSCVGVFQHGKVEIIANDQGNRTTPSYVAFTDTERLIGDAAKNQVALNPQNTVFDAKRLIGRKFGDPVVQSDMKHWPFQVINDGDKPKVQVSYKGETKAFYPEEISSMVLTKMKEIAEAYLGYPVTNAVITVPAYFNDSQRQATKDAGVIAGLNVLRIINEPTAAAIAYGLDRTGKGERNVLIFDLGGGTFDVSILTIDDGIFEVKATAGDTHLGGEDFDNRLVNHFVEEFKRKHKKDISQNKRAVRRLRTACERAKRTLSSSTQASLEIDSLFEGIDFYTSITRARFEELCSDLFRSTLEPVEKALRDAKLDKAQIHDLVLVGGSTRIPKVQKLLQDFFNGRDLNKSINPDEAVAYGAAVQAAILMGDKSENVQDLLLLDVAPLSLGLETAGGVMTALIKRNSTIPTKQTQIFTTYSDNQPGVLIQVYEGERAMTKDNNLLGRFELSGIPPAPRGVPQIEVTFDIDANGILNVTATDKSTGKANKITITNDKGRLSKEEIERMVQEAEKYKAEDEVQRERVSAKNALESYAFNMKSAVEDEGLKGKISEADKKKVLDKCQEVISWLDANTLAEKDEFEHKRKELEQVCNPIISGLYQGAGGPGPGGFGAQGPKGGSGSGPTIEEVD
Outline: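 HeLa extracts in M-PER lysis buffer at 5 mg total protein per mL. 500 μL samples took rabbit polyclonal anti-Hsp70 or goat IgG control, plus 1% DMSO or test compound at 50 μM final (5 mM stock). Rotated overnight at 4 °C, then 4 h on protein A/G Sepharose. Washed in PBS pH 7.4, eluted in SDS dye, run on 4–15% Tris-Tricine gel, immunoblotted for Hsp70 and Bag3 with chemiluminescence detection. Triplicate, quantification averaged.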

MCF7 xenografts = experiment: MCF7 xenograft model; type: in vivo, nude mice
Outline: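 One million MCF7 cells in Matrigel went subcutaneously on both flanks of 6-week-old NCR nude mice. After tumours reached 100 mm3, test compound at 3 mg/kg or 1:1 PBS:DMSO vehicle was given intraperitoneally on days 0, 2 and 4 (n=5 mice, 10 tumours). Caliper measurements every other day, mean volume with SEM. Treated tumours from three animals were Western blotted for signalling proteins.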

[2] = system: mouse embryonic fibroblasts (MEFs); experiment: MTT cell proliferation assay in normal fibroblasts; type: cell-based; settings: read-out: EC50, MEFs, 72 hours
Outline: as §1

Pharmacokinetics in mice = type: in vivo, NSG mice
Outline: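 NSG mice (three per group) received test compound at 0.3, 1 or 3 mg/kg intraperitoneally in 1:1 DMSO:PBS, dosed twice weekly for 2 weeks. After the final dose, tail-vein blood was taken at 1, 3, 8 and 24 h. Plasma levels were measured by LC-MS, and pharmacokinetic parameters including terminal half-life were calculated.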

OPM2 = experiment: Luciferase viability assay, multiple myeloma line OPM2; type: cell-based, Human; settings: 72 hours
Outline: (§2)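 Myeloma cells stably transduced with firefly luciferase were exposed to test compound at 11 concentrations between 30 nM and 30 uM for 72 h. Luciferin substrate was then added and bioluminescence read. Signal was normalised to mock-treated wells (100%) and no-cell wells (0%). IC50 came from fitted dose-response curves.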

OPM1 = experiment: Luciferase viability assay, multiple myeloma line OPM1; type: cell-based, Human; settings: 72 hours
Outline: as §2

Bag3 (Homo sapiens) = Bag3 (Homo sapiens) (UniProt O95817); settings: cited from earlier work
Chain of Bag3 (Homo sapiens) (O95817 2-575): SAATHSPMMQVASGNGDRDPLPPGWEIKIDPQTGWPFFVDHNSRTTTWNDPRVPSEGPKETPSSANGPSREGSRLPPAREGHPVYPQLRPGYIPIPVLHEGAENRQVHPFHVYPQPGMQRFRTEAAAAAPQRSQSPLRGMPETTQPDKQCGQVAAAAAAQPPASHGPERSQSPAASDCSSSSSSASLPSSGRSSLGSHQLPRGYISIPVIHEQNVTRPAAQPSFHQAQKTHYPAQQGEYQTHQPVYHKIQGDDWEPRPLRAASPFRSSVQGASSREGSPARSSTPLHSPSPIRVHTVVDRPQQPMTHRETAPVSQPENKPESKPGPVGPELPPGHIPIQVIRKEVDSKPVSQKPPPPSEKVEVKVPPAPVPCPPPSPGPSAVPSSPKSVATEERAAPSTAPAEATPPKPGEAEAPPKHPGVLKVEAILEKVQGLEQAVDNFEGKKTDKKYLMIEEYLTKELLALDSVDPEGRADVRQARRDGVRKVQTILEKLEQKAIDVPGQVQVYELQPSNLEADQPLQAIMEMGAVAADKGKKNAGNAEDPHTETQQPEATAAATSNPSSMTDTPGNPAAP

[3] = MCF7 xenograft tumors, Western blot

Chain of Hsp70 (P0DMV8 2-641): as the sequence (P0DMV8 2-641 limits assumed) above

Compound: CCn1c(=O)/c(=C2\Sc3cc(Cl)ccc3N2C)s/c1=C\c1scc[n+]1Cc1ccccc1.[Cl-] [JG-98]
- tumor growth, HeLa xenograft (HeLa xenograft): suppressed tumor growth
- weight loss (Animal toxicity study; 0.3, 1, 3 mg/kg intraperitoneal twice a week for 2 weeks, NSG mice): < 10%
- alanine aminotransferase and total bilirubin (Animal toxicity study; after the final dose, markers of liver function): in the normal range
- blood urea nitrogen (BUN) and creatinine levels (Animal toxicity study; all three dosages, after the final dose, renal function): normal
- tolerability (Animal toxicity study; mouse, in vivo, ip): well tolerated
- activity against HeLa (HeLa): sub-micromolar activity
- levels of FoxM1 and HuR [1]: reduced
- levels of the cell cycle inhibitors p27 and p21 [1]: increasing
- activity against MCF7 (MCF7): sub-micromolar activity
- reduction of Hsp70-Bag3 interaction (Hsp70-Bag3 interaction): ~ 60%
- tumor growth, MCF7 xenograft (MCF7 xenografts; 3 mg/kg intraperitoneal on days 0, 2 and 4, nude mice): limited tumor growth until day 6
- HuR and FoxM1 in tumor samples (MCF7 xenografts; [3]): tended to be decreased
- p21 in tumor samples (MCF7 xenografts; [3]): significantly elevated
- EC50 [2]: 4.5 µM and ~4.5 µM
- level in plasma (Pharmacokinetics in mice; 3 mg/kg intraperitoneal, after 1 hour, NSG mice): ~ 70 nM
- terminal half-life (Pharmacokinetics in mice; all three doses (0.3, 1, 3 mg/kg) intraperitoneal, NSG mice): approximately 20 hours
- stability in animals (Pharmacokinetics in mice; compared with YM-01): more stable than YM-01
- oral bioavailability (Pharmacokinetics in mice; mice): not orally bioavailable
- sensitivity of OPM2 (OPM2): relatively less sensitive
- sensitivity of OPM1 (OPM1): relatively less sensitive

Compound: Hsp70 (from UniProt P0DMV8)
- Kd (Bag3 (Homo sapiens)): 0.03 µM

- reduction of Hsp70-Bag3 interaction (Hsp70-Bag3 interaction): ~ 60%
Compound: YM-01 [reference compound]
